Data reported in ChEMBL document CHEMBL1156445, “The rapamycin-binding domain of the protein kinase mammalian target of rapamycin is a destabilizing domain” (J Biol Chem, 2007).
Calls of active or inactive are those of the source. No cut-off for these calls is given here.

Experiments:
Type in all cases: cell-based
NIH3T3 [1] = assay: Effect on stability of FKBP12-rapamycin binding domain N2043S stop codon mutant expressed in mouse NIH3T3 cells assessed as increase in yellow fluorescent protein fluorescence level at 1 uM after 24 hrs by flow cytometry
How it was run: (§1)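 FRB (mTOR residues 2015-2114, wild-type or mutant) fused to N-terminus of YFP in pBMN. NIH3T3 cells stably transduced with retrovirus from ΦNX cells; 293T cells transiently transfected (wild-type only). Cells mock-treated or given 1 μM iRap for 24 h, then trypsinized, PBS-washed and analysed by flow cytometry (10,000 events). Mean fluorescence intensity, triplicate.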

[2] = Activation of FKBP12-rapamycin binding domain I2021T M2058V G2061D K2066R K2090R S2091L stop codon mutant in african green monkey COS1 cells after 16 hrs assessed as induction of secreted alkaline phosphatase expression assay; conditions: COS-1, 16 h
How it was run: (§2)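 COS-1 cells co-transfected by electroporation with Gal4BD-FKBP (pBJ5-GF3E), VP16AD-FRB (pBJ5-FRBVE, wild-type or mutant FRB) and SeAP reporter (pG5IL2SX). Cells treated in quadruplicate for 16 h with iRap (0.5-500 nM) or rapamycin (0.05-50 nM). SeAP read as fluorescence from methylumbelliferylphosphate substrate. EC50 derived from curve fits of mean (±SEM).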

[3] = Activation of FKBP12-rapamycin binding domain I2021T E2029G L2037S stop codon mutant in african green monkey COS1 cells after 16 hrs assessed as induction of secreted alkaline phosphatase expression assay; conditions: COS-1, 16 h; how it was run: as §2
[4] = Activation of wild-type FKBP12-rapamycin binding domain protein in african green monkey COS1 cells after 16 hrs assessed as induction of secreted alkaline phosphatase expression assay; conditions: COS-1, 16 h; how it was run: as §2
[5] = Activation of FKBP12-rapamycin binding domain E2067G stop codon mutant in african green monkey COS1 cells after 16 hrs assessed as induction of secreted alkaline phosphatase expression assay; conditions: COS-1, 16 h; how it was run: as §2
[6] = Activation of FKBP12-rapamycin binding domain stop codon>Leu mutant in african green monkey COS1 cells after 16 hrs assessed as induction of secreted alkaline phosphatase expression assay; conditions: COS-1, 16 h; how it was run: as §2
[7] = Activation of FKBP12-rapamycin binding domain I2021T W2023R K2045L S2112P stop codon mutant in african green monkey COS1 cells after 16 hrs assessed as induction of secreted alkaline phosphatase expression assay; conditions: COS-1, 16 h; how it was run: as §2
[8] = Activation of FKBP12-rapamycin binding domain K2066R D2077G stop codon mutant in african green monkey COS1 cells after 16 hrs assessed as induction of secreted alkaline phosphatase expression assay; conditions: COS-1, 16 h; how it was run: as §2
NIH3T3 [9] = assay: Effect on stability of FKBP12-rapamycin binding domain H2024R stop codon mutant expressed in mouse NIH3T3 cells assessed as increase in yellow fluorescent protein fluorescence level at 1 uM after 24 hrs by flow cytometry; how it was run: as §1
[10] = Activation of FKBP12-rapamycin binding domain N2043S stop codon mutant in african green monkey COS1 cells after 16 hrs assessed as induction of secreted alkaline phosphatase expression assay; conditions: COS-1, 16 h; how it was run: as §2
[11] = Activation of FKBP12-rapamycin binding domain C2085R stop codon mutant in african green monkey COS1 cells after 16 hrs assessed as induction of secreted alkaline phosphatase expression assay; conditions: COS-1, 16 h; how it was run: as §2
[12] = Activation of FKBP12-rapamycin binding domain R2110 mutant in african green monkey COS1 cells after 16 hrs assessed as induction of secreted alkaline phosphatase expression assay; conditions: COS-1, 16 h; how it was run: as §2
NIH3T3 [13] = assay: Effect on stability of wild-type FKBP12-rapamycin binding domain protein expressed in mouse NIH3T3 cells assessed as increase in yellow fluorescent protein fluorescence level at 10 nM after 24 hrs by flow cytometry
How it was run: (§3)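 NIH3T3 cells stably transduced with wtFRB-YFP, treated with iRap (10 nM to 10 μM). YFP fluorescence monitored by flow cytometry over 24 h, 10,000 events per sample. Mean fluorescence intensity expressed relative to the overall highest value; duplicate.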

[14] = Activation of FKBP12-rapamycin binding domain I2021T A2100V stop codon mutant in african green monkey COS1 cells after 16 hrs assessed as induction of secreted alkaline phosphatase expression assay; conditions: COS-1, 16 h; how it was run: as §2
[15] = Activation of FKBP12-rapamycin binding domain H2024R stop codon mutant protein in african green monkey COS1 cells after 16 hrs assessed as induction of secreted alkaline phosphatase expression assay; conditions: COS-1, 16 h; how it was run: as §2
[16] = Activation of FKBP12-rapamycin binding domain M2026V E2049G stop codon mutant in african green monkey COS1 cells after 16 hrs assessed as induction of secreted alkaline phosphatase expression assay; conditions: COS-1, 16 h; how it was run: as §2
NIH3T3 [17] = assay: Effect on stability of FKBP12-rapamycin binding domain T2068S E2080G stop codon mutant expressed in mouse NIH3T3 cells assessed as increase in yellow fluorescent protein fluorescence level at 1 uM after 24 hrs by flow cytometry; how it was run: as §1
[18] = Activation of FKBP12-rapamycin binding domain A2020V I2021T D2096G stop codon mutant in african green monkey COS1 cells after 16 hrs assessed as induction of secreted alkaline phosphatase expression assay; conditions: COS-1, 16 h; how it was run: as §2
[19] = Activation of FKBP12-rapamycin binding domain S2069P M2079I stop codon mutant in african green monkey COS1 cells after 16 hrs assessed as induction of secreted alkaline phosphatase expression assay; conditions: COS-1, 16 h; how it was run: as §2
[20] = Activation of FKBP12-rapamycin binding domain I2021T K2045E E2049G M2057T E2083K stop codon mutant in african green monkey COS1 cells after 16 hrs assessed as induction of secreted alkaline phosphatase expression assay; conditions: COS-1, 16 h; how it was run: as §2
[21] = Activation of FKBP12-rapamycin binding domain T2068S E2080G stop codon mutant in african green monkey COS1 cells after 16 hrs assessed as induction of secreted alkaline phosphatase expression assay; conditions: COS-1, 16 h; how it was run: as §2
[22] = Activation of FKBP12-rapamycin binding domain I2021V stop codon mutant in african green monkey COS1 cells after 16 hrs assessed as induction of secreted alkaline phosphatase expression assay; conditions: COS-1, 16 h; how it was run: as §2
NIH3T3 [23] = assay: Effect on stability of wild-type FKBP12-rapamycin binding domain protein expressed in mouse NIH3T3 cells assessed as increase in yellow fluorescent protein fluorescence level at 1 uM after 24 hrs by flow cytometry; how it was run: as §1
NIH3T3 [24] = assay: Effect on stability of FKBP12-rapamycin binding domain K2066R D2077G stop codon mutant expressed in mouse NIH3T3 cells assessed as increase in yellow fluorescent protein fluorescence level at 1 uM after 24 hrs by flow cytometry; how it was run: as §1
NIH3T3 [25] = assay: Effect on stability of wild-type FKBP12-rapamycin binding domain protein expressed in mouse NIH3T3 cells assessed as increase in yellow fluorescent protein fluorescence level at 10 uM after 24 hrs by flow cytometry; how it was run: as §3
[26] = Activation of FKBP12-rapamycin binding domain S2069P stop codon mutant in african green monkey COS1 cells after 16 hrs assessed as induction of secreted alkaline phosphatase expression assay; conditions: COS-1, 16 h; how it was run: as §2
[27] = Activation of FKBP12-rapamycin binding domain T2064I Y2074H K2090R stop codon mutant in african green monkey COS1 cells after 16 hrs assessed as induction of secreted alkaline phosphatase expression assay; conditions: COS-1, 16 h; how it was run: as §2
[28] = Activation of FKBP12-rapamycin binding domain mutant in african green monkey COS1 cells after 16 hrs assessed as induction of secreted alkaline phosphatase expression assay; conditions: COS-1, 16 h; how it was run: as §2
[29] = Activation of FKBP12-rapamycin binding domain I2017V E2033G stop codon mutant in african green monkey COS1 cells after 16 hrs assessed as induction of secreted alkaline phosphatase expression assay; conditions: COS-1, 16 h; how it was run: as §2
NIH3T3 [30] = assay: Effect on stability of wild-type FKBP12-rapamycin binding domain protein expressed in mouse NIH3T3 cells assessed as increase in yellow fluorescent protein fluorescence level at 100 nM after 24 hrs by flow cytometry; how it was run: as §3
293T = assay: Effect on stability of wild-type FKBP12-rapamycin binding domain protein expressed in human 293T cells assessed as increase in yellow fluorescent protein fluorescence level at 1 uM after 24 hrs by flow cytometry; how it was run: as §1

## CO[C@@H]1C[C@H](C[C@@H](C)[C@@H]2CC(=O)[C@H](C)/C=C(\C)[C@@H](O)[C@@H](OC)C(=O)[C@H](C)C[C@H](C)/C=C/C=C/C=C(\C)[C@@H](c3[nH]c4ccccc4c3C)C[C@@H]3CC[C@@H](C)[C@@](O)(O3)C(=O)C(=O)N3CCCC[C@H]3C(=O)O2)CC[C@H]1O
NIH3T3 [1]
  Activity: 8
[2]
  EC50: 100 nM
[3]
  EC50: 88.8 nM
[4]
  EC50: 20.5 nM
[5]
  EC50: 45.1 nM
[6]
  EC50: 26 nM
[7]
  EC50: 31.4 nM
[8]
  EC50: 20.4 nM
NIH3T3 [9]
  Activity: 4
[10]
  EC50: 24.9 nM
[11]
  EC50: 33.4 nM
[12]
  EC50: 250 nM
NIH3T3 [13]
  Activity: Active
[14]
  EC50: 67.4 nM
[15]
  EC50: 14.4 nM
[16]
  EC50: 39 nM
NIH3T3 [17]
  Activity: 5
[18]
  EC50: 41.7 nM
[19]
  EC50: 39.1 nM
[20]
  EC50: 29.7 nM
[21]
  EC50: 19.3 nM
[22]
  EC50: 28.1 nM
NIH3T3 [23]
  Activity: 10
NIH3T3 [24]
  Activity: 7
NIH3T3 [25]
  Activity: Active
[26]
  EC50: 42.7 nM
[27]
  EC50: 22.1 nM
[28]
  EC50: 32.6 nM
[29]
  EC50: 23 nM
NIH3T3 [30]
  Activity: Active
293T
  Activity: Active
